This note sets out measurements from ChEMBL document CHEMBL1123706, “Design of alternate substrate inhibitors of serine proteases. Synergistic use of alkyl substitution to impede enzyme-catalyzed deacylation” (J Med Chem, 1987).

For one assay, the target named is T1, Neutrophil elastase (Homo sapiens, UniProt P08246).
T1 sequence (P08246 whole entry): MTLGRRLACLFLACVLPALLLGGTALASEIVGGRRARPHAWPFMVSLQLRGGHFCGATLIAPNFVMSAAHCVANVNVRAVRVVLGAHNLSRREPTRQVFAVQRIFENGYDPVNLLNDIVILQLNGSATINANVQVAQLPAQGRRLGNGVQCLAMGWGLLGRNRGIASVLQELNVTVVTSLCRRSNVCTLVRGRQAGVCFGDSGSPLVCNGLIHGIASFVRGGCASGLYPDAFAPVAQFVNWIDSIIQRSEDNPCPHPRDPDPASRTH
Nature of the assay: Binding affinity against human leukocyte elastase was determined. The essentials: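 Elastase purified from human leukocytes and assayed by the progress-curve method. Enzyme turnover of a fluorogenic coumarin substrate at about 0.04 Km served as a probe of free enzyme. Buffer was 25 mM K+ HEPES, 1 M NaCl, 0.1% Brij 35, pH 7.8, 25 °C. Read-out was fluorescence at 400 nm excitation and 505 nm emission.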

In assay [1] the target is T2, Neutrophil elastase (Homo sapiens) (UniProt P08246).
T2 sequence (whole entry): T1 sequence (P08246 whole entry)
Nature of the assay: Rate of deacylation by human leukocyte elastase. Put shortly:
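Otherwise, acyl enzyme was prepared and isolated on Sephadex G-25 at low pH. Deacylation was followed as the return of activity after dilution into assay buffer containing fluorogenic substrate.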

Assay [2] addresses T2, Neutrophil elastase (Homo sapiens).

What is called Ki is the equilibrium dissociation constant of an inhibitor or competing ligand from its target. Higher therefore signals lower affinity. On Neutrophil elastase, `Nc1nc2ccccc2c(=O)o1` yielded a Ki of 63000 nM. In other words, the double-digit micromolar range.
In turn, `CNc1nc2cccc(C)c2c(=O)o1` came in with a k off in assay [1] of 0.15 s⁻¹. For the same compound, the Ki at Neutrophil elastase amounted to 31000 nM. Also, the k1 in assay [2] was found to be 4800 M⁻¹ s⁻¹.
For `CCNc1nc2ccccc2c(=O)o1`, on Neutrophil elastase, the Ki came to 51 nM.
`CCc1cccc2nc(N)oc(=O)c12`: the Ki on Neutrophil elastase was found to be 5100 nM. This Ki lies about 100-fold higher than the previous one.
In turn, `Cc1cccc2nc(NC(C)C)oc(=O)c12` returned a Ki at Neutrophil elastase of 1.5 nM.
Same read-out and setting: the result for `CCCNc1nc2ccccc2c(=O)o1` reads 91 nM; that for `CNc1nc2ccccc2c(=O)o1`, 6900 nM.
The same measure, in the same setting: with `CCNc1nc2cccc(C)c2c(=O)o1` the figure was 34 nM.
`CC(C)Nc1nc2ccccc2c(=O)o1` displayed a k off in assay [1] of 0.003 s⁻¹. Further, the Ki at Neutrophil elastase is 52 nM. In assay [2], this compound yielded a k1 of 59000 M⁻¹ s⁻¹.
The compound `CCCCCCNc1nc2ccccc2c(=O)o1` registered a Ki at Neutrophil elastase of 3600 nM.
The same measure, in the same setting: the result for `CCC(C)Nc1nc2ccccc2c(=O)o1` (centres undefined) reads 43 nM; that for `CCCCNc1nc2ccccc2c(=O)o1`, 84 nM; that for `CCCCNc1nc2cccc(C)c2c(=O)o1`, 23 nM.
In assay [1], `CCCNc1nc2cccc(C)c2c(=O)o1` gave a k off of 0.00034 s⁻¹. Besides, affinity at Neutrophil elastase was put at a Ki of 6 nM. Besides, in assay [2], the k1 was 56000 M⁻¹ s⁻¹.
On to `CCc1cccc2nc(NC(C)C)oc(=O)c12`, for which the affinity at Neutrophil elastase, expressed as Ki, was 0.94 nM. In other words, the sub-nanomolar range.
The compound `CCCCNc1nc2cccc(CC)c2c(=O)o1` registered a k off in assay [1] of 0.00053 s⁻¹. On Neutrophil elastase, affinity was put at a Ki of 4.2 nM. In addition, in assay [2], the k1 came out at 130000 M⁻¹ s⁻¹.
